Assay results reported in ChEMBL document CHEMBL2346607, “Borrelidin analogues with antimalarial activity: design, synthesis and biological evaluation against Plasmodium falciparum parasites” (Bioorg Med Chem Lett, 2013).
Converted amounts (≈) assume the structure as drawn.

Key:
[1] = Selectivity index, ratio of IC50 for human […] cells to IC50 for Plasmodium falciparum FCR-3; assay type: toxicity, cell-based; settings: […] cells (cytotoxicity) versus Plasmodium falciparum FCR-3, read-out: Ratio IC50
How it was run: (§1)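 SI is the MRC-5 cytotoxicity IC50 (ng/mL) divided by the antimalarial IC50 (ng/mL) against the FCR3 or K1 strain. Both IC50s come from the same in vitro test series.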

[2] = Selectivity index, ratio of IC50 for human […] cells to IC50 for Plasmodium falciparum K1; assay type: toxicity, cell-based; settings: MCR5 cells (cytotoxicity) versus Plasmodium falciparum K1, read-out: Ratio IC50; how it was run: as §1
[3] = Cytotoxicity against human […] cells after 7 days by MTT assay; assay type: cell-based; settings: 168 h
How it was run: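 Cytotoxicity was tested on MRC-5, a human diploid embryonic cell line. The value is reported as an IC50 in ng/mL.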

Plasmodium falciparum [4] = experiment: Antimalarial activity against Plasmodium falciparum K1 infected in human erythrocytes after 72 hrs by lactate dehydrogenase assay; assay type: functional, organism-based; settings: K1, 72 h
How it was run: (§2)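 In vitro assay against the P. falciparum strains K1 (drug-resistant) and FCR3 (drug-sensitive). The value is reported as an IC50 in ng/mL.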

Plasmodium falciparum [5] = experiment: Antimalarial activity against Plasmodium falciparum FCR-3 infected in human erythrocytes after 72 hrs by lactate dehydrogenase assay; assay type: functional, cell-based; settings: FCR-3/Gambia; how it was run: as §2

Row | IC50 (Plasmodium falciparum [4]) [ng/mL] | IC50 (Plasmodium falciparum [5]) [ng/mL] | Structure (SMILES) | selectivity ratio [1] | selectivity ratio [2] | IC50 [3] [µg/mL]
1 | – | – | C[C@@H]1CC[C@H]2[C@@H](C)C(=O)O[C@@H]3O[C@@]4(C)CC[C@@H]1[C@]32OO4 [ARTEMISININ] | 7530 | 7530 | 45.2 (≈ 160 µM)
2 | 580 (≈ 0.961 µM) | 810 (≈ 1.34 µM) | C[C@@H]1C[C@H](C)C[C@H](C)[C@@H](O)CC(=O)O[C@H]([C@@H]2CCC[C@H]2C(=O)N[C@@H](CC(N)=O)C(=O)O)C/C=C/C=C(/C#N)[C@H](O)[C@@H](C)C1 | > 124 | > 172 | > 1000
3 | 2.9 (≈ 0.00448 µM) | 4.8 (≈ 0.00741 µM) | C[C@@H]1C[C@H](C)C[C@H](C)[C@@H](O)CC(=O)O[C@H]([C@@H]2CCC[C@H]2C(=O)OCc2cn(-c3cccnc3)nn2)C/C=C/C=C(/C#N)[C@H](O)[C@@H](C)C1 | 86 | 143 | 0.41 (≈ 0.633 µM)
4 | 77.7 (≈ 0.147 µM) | 39.2 (≈ 0.074 µM) | C=CCOC(=O)[C@@H]1CCC[C@H]1[C@@H]1C/C=C/C=C(/C#N)[C@H](O)[C@@H](C)C[C@H](C)C[C@H](C)C[C@H](C)[C@@H](O)CC(=O)O1 | 118 | 59.6 | 4.63 (≈ 8.74 µM)
5 | 24.6 (≈ 0.0424 µM) | 20.5 (≈ 0.0354 µM) | C[C@@H]1C[C@H](C)C[C@H](C)[C@@H](O)CC(=O)O[C@H]([C@@H]2CCC[C@H]2C(=O)OCc2ccccc2)C/C=C/C=C(/C#N)[C@H](O)[C@@H](C)C1 | 198 | 165 | 4.05 (≈ 6.99 µM)
6 | 140 (≈ 0.243 µM) | 200 (≈ 0.347 µM) | C[C@@H]1C[C@H](C)C[C@H](C)[C@@H](O)CC(=O)O[C@H]([C@@H]2CCC[C@H]2C(=O)N[C@@H](CO)C(=O)O)C/C=C/C=C(/C#N)[C@H](O)[C@@H](C)C1 | > 500 | > 714 | > 1000
7 | – | – | CCN(CC)CCCC(C)Nc1ccnc2cc(Cl)ccc12 (stereo not given) [CHLOROQUINE] | – | – | 18.6 (≈ 58.1 µM)
8 | 67.8 (≈ 0.131 µM) | 23.3 (≈ 0.045 µM) | CCOC(=O)[C@@H]1CCC[C@H]1[C@@H]1C/C=C/C=C(/C#N)[C@H](O)[C@@H](C)C[C@H](C)C[C@H](C)C[C@H](C)[C@@H](O)CC(=O)O1 | 939 | 323 | 21.9 (≈ 42.3 µM)
9 | 90.4 (≈ 0.17 µM) | 78.8 (≈ 0.148 µM) | CCCOC(=O)[C@@H]1CCC[C@H]1[C@@H]1C/C=C/C=C(/C#N)[C@H](O)[C@@H](C)C[C@H](C)C[C@H](C)C[C@H](C)[C@@H](O)CC(=O)O1 | 232 | 202 | 18.2 (≈ 34.2 µM)
10 | 59 (≈ 0.108 µM) | 72 (≈ 0.131 µM) | CC(C)SC(=O)[C@@H]1CCC[C@H]1[C@@H]1C/C=C/C=C(/C#N)[C@H](O)[C@@H](C)C[C@H](C)C[C@H](C)C[C@H](C)[C@@H](O)CC(=O)O1 | 142 | 172 | 10.2 (≈ 18.6 µM)
11 | 107 (≈ 0.184 µM) | 160 (≈ 0.275 µM) | C[C@@H]1C[C@H](C)C[C@H](C)[C@@H](O)CC(=O)O[C@H]([C@@H]2CCC[C@H]2C(=O)Sc2ccccc2)C/C=C/C=C(/C#N)[C@H](O)[C@@H](C)C1 | 6 | 9 | 0.98 (≈ 1.68 µM)
12 | – | 13 (≈ 0.0232 µM) | C[C@@H]1C[C@H](C)C[C@H](C)[C@@H](O)CC(=O)O[C@H]([C@@H]2CCC[C@H]2C(=O)N[C@@H](C)C(=O)O)C/C=C/C=C(/C#N)[C@H](O)[C@@H](C)C1 | 4190 | – | –
13 | 0.62 (≈ 0.00103 µM) | 0.43 (≈ 0.000713 µM) | C[C@@H]1C[C@H](C)C[C@H](C)[C@@H](O)CC(=O)O[C@H]([C@@H]2CCC[C@H]2C(=O)OCCN2CCOCC2)C/C=C/C=C(/C#N)[C@H](O)[C@@H](C)C1 | 604 | 419 | 0.26 (≈ 0.431 µM)
14 | 107 (≈ 0.186 µM) | 120 (≈ 0.209 µM) | CC(=O)O[C@H]1CC(=O)O[C@H]([C@@H]2CCC[C@H]2C(=O)O)C/C=C/C=C(/C#N)[C@H](OC(C)=O)[C@@H](C)C[C@H](C)C[C@H](C)C[C@@H]1C | 464 | 522 | 55.7 (≈ 97.1 µM)
15 | 21 (≈ 0.0384 µM) | 31 (≈ 0.0567 µM) | C[C@@H]1C[C@H](C)C[C@H](C)[C@@H](O)CC(=O)O[C@H]([C@@H]2CCC[C@H]2C(=O)NCC(=O)O)C/C=C/C=C(/C#N)[C@H](O)[C@@H](C)C1 | 1900 | 2850 | 58.9 (≈ 108 µM)
16 | 163 (≈ 0.25 µM) | 170 (≈ 0.26 µM) | C[C@@H]1C[C@H](C)C[C@H](C)[C@@H](O)CC(=O)O[C@H]([C@@H]2CCC[C@H]2C(=O)N[C@@H](Cc2ccc(O)cc2)C(=O)O)C/C=C/C=C(/C#N)[C@H](O)[C@@H](C)C1 | 197 | 206 | 33.4 (≈ 51.2 µM)
17 | 2.6 (≈ 0.00493 µM) | 5 (≈ 0.00948 µM) | C#CCOC(=O)[C@@H]1CCC[C@H]1[C@@H]1C/C=C/C=C(/C#N)[C@H](O)[C@@H](C)C[C@H](C)C[C@H](C)C[C@H](C)[C@@H](O)CC(=O)O1 | 240 | 462 | 1.2 (≈ 2.27 µM)
18 | 18 (≈ 0.0299 µM) | 12 (≈ 0.0199 µM) | CC[C@H](C)[C@H](NC(=O)[C@@H]1CCC[C@H]1[C@@H]1C/C=C/C=C(/C#N)[C@H](O)[C@@H](C)C[C@H](C)C[C@H](C)C[C@H](C)[C@@H](O)CC(=O)O1)C(=O)O | 5330 | 3200 | 64 (≈ 106 µM)
19 | 0.067 (≈ 9.6e-05 µM) | 0.079 (≈ 0.000113 µM) | C[C@@H]1C[C@H](C)C[C@H](C)[C@@H](O)CC(=O)O[C@H]([C@@H]2CCC[C@H]2C(=O)OCc2cn(-c3cnc4ccccc4c3)nn2)C/C=C/C=C(/C#N)[C@H](O)[C@@H](C)C1 | 13400 | 15600 | 1.05 (≈ 1.5 µM)
20 | 163 (≈ 0.29 µM) | 170 (≈ 0.303 µM) | CCCCSC(=O)[C@@H]1CCC[C@H]1[C@@H]1C/C=C/C=C(/C#N)[C@H](O)[C@@H](C)C[C@H](C)C[C@H](C)C[C@H](C)[C@@H](O)CC(=O)O1 | 12 | 12 | 2 (≈ 3.56 µM)
21 | 37.8 (≈ 0.0547 µM) | 48.5 (≈ 0.0702 µM) | C[C@@H]1C[C@H](C)C[C@H](C)[C@@H](O)CC(=O)O[C@H]([C@@H]2CCC[C@H]2C(=O)OCc2cn(-c3ccc(C(=O)O)cc3)nn2)C/C=C/C=C(/C#N)[C@H](O)[C@@H](C)C1 | 209 | 267 | 10.1 (≈ 14.6 µM)
22 | 10 (≈ 0.0199 µM) | 10 (≈ 0.0199 µM) | COC(=O)[C@@H]1CCC[C@H]1[C@@H]1C/C=C/C=C(/C#N)[C@H](O)[C@@H](C)C[C@H](C)C[C@H](C)C[C@H](C)[C@@H](O)CC(=O)O1 | 1460 | 1460 | 14.6 (≈ 29 µM)
23 | 130 (≈ 0.263 µM) | 130 (≈ 0.263 µM) | C[C@@H]1C[C@H](C)C[C@H](C)[C@@H](O)CC(=O)O[C@H]([C@@H]2CCC[C@H]2C(=O)O)CCCCC(C#N)[C@H](O)[C@@H](C)C1 (stereo not given in full) | 102 | 102 | –
24 | 0.31 (≈ 0.000553 µM) | 0.24 (≈ 0.000428 µM) | C[C@@H]1C[C@H](C)C[C@H](C)[C@@H](O)CC(=O)O[C@H]([C@@H]2CCC[C@H]2C(=O)OCCN(C)C)C/C=C/C=C(/C#N)[C@H](O)[C@@H](C)C1 | 750 | 581 | 0.18 (≈ 0.321 µM)
25 | 167 (≈ 0.305 µM) | 280 (≈ 0.511 µM) | CCCSC(=O)[C@@H]1CCC[C@H]1[C@@H]1C/C=C/C=C(/C#N)[C@H](O)[C@@H](C)C[C@H](C)C[C@H](C)C[C@H](C)[C@@H](O)CC(=O)O1 | 12 | 20 | 3.4 (≈ 6.21 µM)
26 | 8 (≈ 0.015 µM) | 10 (≈ 0.0187 µM) | CCSC(=O)[C@@H]1CCC[C@H]1[C@@H]1C/C=C/C=C(/C#N)[C@H](O)[C@@H](C)C[C@H](C)C[C@H](C)C[C@H](C)[C@@H](O)CC(=O)O1 | 1340 | 1570 | 12.7 (≈ 23.8 µM)
27 | 70 (≈ 0.0993 µM) | 168 (≈ 0.238 µM) | C[C@@H]1C[C@H](C)C[C@H](C)[C@@H](O)CC(=O)O[C@H]([C@@H]2CCC[C@H]2C(=O)OCc2cn(C34CC5CC(CC(C5)C3)C4)nn2)C/C=C/C=C(/C#N)[C@H](O)[C@@H](C)C1 | 16 | 39 | 2.7 (≈ 3.83 µM)

Row | Structure (SMILES) | IC50 (Plasmodium falciparum [4]) [ng/mL] | IC50 (Plasmodium falciparum [5]) [ng/mL] | selectivity ratio [1] | selectivity ratio [2] | IC50 [3] [µg/mL]
28 | C[C@@H]1C[C@H](C)C[C@H](C)[C@@H](O)CC(=O)O[C@H]([C@@H]2CCC[C@H]2C(=O)O)C/C=C/C=C(/C#N)[C@H](O)[C@@H](C)C1 [BORRELIDIN] | 0.93 (≈ 0.0019 µM) | 0.88 (≈ 0.0018 µM) | 228 | 216 | 0.201 (≈ 0.41 µM)
29 | C[C@@H]1C[C@H](C)C[C@H](C)[C@@H](O)CC(=O)O[C@H]([C@@H]2CCC[C@H]2C(=O)OCc2cn(CSc3ccccc3)nn2)C/C=C/C=C(/C#N)[C@H](O)[C@@H](C)C1 | 0.031 (≈ 4.47e-05 µM) | 0.85 (≈ 0.00123 µM) | 19800 | 542000 | 16.8 (≈ 24.2 µM)
